Active and inactive are the calls of the source. The calls are words filed in the database; no cut-off is given here.
Assays:
[1] = molecular target: T1, Sodium channel protein type 2 subunit alpha (Homo sapiens, UniProt Q99250); assay: Inhibition of human Nav1.2 assessed as 10 Hz block by patch-clamp electrophysiology/cell based assay
[2] = molecular target: T2, Sodium channel protein type 9 subunit alpha (Homo sapiens, UniProt Q15858); assay: Inhibition of human Nav1.7 assessed as 10 Hz block by patch-clamp electrophysiology/cell based assay
[3] = molecular target: T3, Sodium channel protein type 10 subunit alpha (Homo sapiens, UniProt Q9Y5Y9); assay: Inhibition of human Nav1.8 assessed as 10 Hz block using double pulse protocol by patch-clamp electrophysiology/cell based assay
Procedure, shortened: (§1)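 Automated parallel patch clamp (PatchXpress 7000A) on human Nav isoforms, room temperature. Compound tested at 0.1, 0.3, 1, 3, 10, 30 and 100 μM, two to four cells per concentration, 5 min exposure each. Use-dependence on Nav1.1 and Nav1.8/β3 by double pulse protocol: holding -80 mV, prepulse -120 mV, then pulse 1 to 0 mV for 200 ms.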

[4] = molecular target: T4, Sodium channel protein type 4 subunit alpha (Homo sapiens, UniProt P35499); assay: Inhibition of human Nav1.4 assessed as inactivated-state block by patch-clamp electrophysiology/cell based assay; procedure, shortened: as §1
[5] = molecular target: T5, Sodium channel protein type 3 subunit alpha (Homo sapiens, UniProt Q9NY46); assay: Inhibition of human Nav1.3 assessed as inactivated-state block by patch-clamp electrophysiology/cell based assay
Procedure, shortened: (§2)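 Automated parallel patch-clamp (PatchXpress 7000A) on cells expressing human Nav1.3, run at room temperature. Compounds were tested at 0.1, 0.3, 1, 3, 10, 30 and 100 μM, each in two to four cells, with 5 min exposure per concentration.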

Rattus norvegicus = species: Rattus norvegicus; assay: Neuroprotective activity in oxygen/glucose deprivation-induced Wistar rat hippocampal slice assessed as inhibition of cell death by measuring ATP level at 50 uM; format: functional
[6] = molecular target: T6, Sodium channel protein type 5 subunit alpha (Homo sapiens, UniProt Q14524); assay: Inhibition of human Nav1.5 assessed as inactivated-state block by patch-clamp electrophysiology/cell based assay; procedure, shortened: as §1
[7] = molecular target: T1, Sodium channel protein type 2 subunit alpha; assay: Inhibition of human Nav1.2 assessed as tonic block by patch-clamp electrophysiology/cell based assay
[8] = molecular target: T6, Sodium channel protein type 5 subunit alpha; assay: Inhibition of human Nav1.5 assessed as 10 Hz block by patch-clamp electrophysiology/cell based assay; procedure, shortened: as §1
[9] = molecular target: T7, Sodium channel protein type 1 subunit alpha (Homo sapiens, UniProt P35498); assay: Inhibition of human Nav1.1 assessed as inactivated-state block using double pulse protocol by patch-clamp electrophysiology/cell based assay; procedure, shortened: as §1
[10] = molecular target: T8, Sodium channel protein type 8 subunit alpha (Homo sapiens, UniProt Q9UQD0); assay: Inhibition of human Nav1.6 assessed as tonic block by patch-clamp electrophysiology/cell based assay
Procedure, shortened: (§3)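 Automated parallel patch clamp on cells expressing human Nav isoforms (hNav1.1 to hNav1.8/β3), at room temperature. Compounds were tested at 0.1, 0.3, 1, 3, 10, 30 and 100 μM. Each exposure lasted 5 min, with two to four cells per concentration.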

[11] = molecular target: T8, Sodium channel protein type 8 subunit alpha; assay: Inhibition of human Nav1.6 assessed as inactivated-state block by patch-clamp electrophysiology/cell based assay; procedure, shortened: as §3
[12] = molecular target: T4, Sodium channel protein type 4 subunit alpha; assay: Inhibition of human Nav1.4 assessed as tonic block by patch-clamp electrophysiology/cell based assay; procedure, shortened: as §1
[13] = molecular target: T2, Sodium channel protein type 9 subunit alpha; assay: Inhibition of human Nav1.7 assessed as tonic block by patch-clamp electrophysiology/cell based assay
[14] = molecular target: T2, Sodium channel protein type 9 subunit alpha; assay: Inhibition of human Nav1.7 assessed as inactivated-state block by patch-clamp electrophysiology/cell based assay
[15] = molecular target: T6, Sodium channel protein type 5 subunit alpha; assay: Inhibition of human Nav1.5 assessed as tonic block by patch-clamp electrophysiology/cell based assay; procedure, shortened: as §1
[16] = molecular target: T5, Sodium channel protein type 3 subunit alpha; assay: Inhibition of human Nav1.3 assessed as 10 Hz block by patch-clamp electrophysiology/cell based assay; procedure, shortened: as §2
[17] = molecular target: T3, Sodium channel protein type 10 subunit alpha; assay: Inhibition of human Nav1.8 assessed as tonic block using double pulse protocol by patch-clamp electrophysiology/cell based assay; procedure, shortened: as §1
[18] = molecular target: T3, Sodium channel protein type 10 subunit alpha; assay: Inhibition of human Nav1.8 assessed as inactivated-state block using double pulse protocol by patch-clamp electrophysiology/cell based assay; procedure, shortened: as §1
[19] = molecular target: T7, Sodium channel protein type 1 subunit alpha; assay: Inhibition of human Nav1.1 assessed as 10 Hz block using double pulse protocol by patch-clamp electrophysiology/cell based assay; procedure, shortened: as §1
[20] = molecular target: T5, Sodium channel protein type 3 subunit alpha; assay: Inhibition of human Nav1.3 assessed as tonic block by patch-clamp electrophysiology/cell based assay; procedure, shortened: as §2
[21] = molecular target: T8, Sodium channel protein type 8 subunit alpha; assay: Inhibition of human Nav1.6 assessed as 10 Hz block by patch-clamp electrophysiology/cell based assay; procedure, shortened: as §3
[22] = molecular target: T7, Sodium channel protein type 1 subunit alpha; assay: Inhibition of human Nav1.1 assessed as tonic block using double pulse protocol by patch-clamp electrophysiology/cell based assay; procedure, shortened: as §1
[23] = molecular target: T1, Sodium channel protein type 2 subunit alpha; assay: Inhibition of human Nav1.2 assessed as inactivated-state block by patch-clamp electrophysiology/cell based assay
[24] = molecular target: T4, Sodium channel protein type 4 subunit alpha; assay: Inhibition of human Nav1.4 assessed as 10 Hz block by patch-clamp electrophysiology/cell based assay; procedure, shortened: as §1
[25] = Metabolic stability in rat liver microsomes assessed as drug turnover at 1 uM at 40 mins by LC-MS/MS analysis; format: ADME; conditions: read-out: Drug metabolism
Procedure, shortened: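 Compound at 1 μM was incubated (n=2) with pooled rat liver microsomes (0.25 mg protein/ml) at 37°C for 0 and 40 min. Reactions were stopped with acetonitrile containing an internal standard, and parent disappearance was measured by LC-MS/MS. Percentage turnover was taken from peak heights relative to the zero-time samples.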

Mus musculus [26] = assay: Neuroprotective activity in C57BL/6-Cg-Tg(Thy1-CFP)23Jrs.Tg(Tcra2D2, Tcrb2D2)1Kuch/J transgenic mouse optic neuritis model assessed as increase in ganglion cell survival at 5 mg/kg, ip; format: functional, organism-based; set-up: dose 5 mg/kg
[27] = Displacement of [3H]sipatrigine from Wistar rat brain synaptosomes voltage-gated sodium channel by liquid scintillation counting; format: subcellular
Mus musculus [28] = assay: Immunosuppressive activity in […] oxazolone-induced ABH mouse assessed as effect on cell proliferation response in draining lymph node at 5 to 50 mg/kg, ip from day -1 to day 2 by local lymph node assay; format: functional, organism-based
Mus musculus [29] = assay: Toxicity in mouse assessed as motor coordination at 5 to 50 mg/kg, ip from day -1 to day 2 by RotaRod assay; format: organism-based; set-up: dose 5-50 mg/kg, route intraperitoneal; conditions: in vivo
Mus musculus [30] = assay: Neuroprotective activity in C57BL/6-Cg-Tg(Thy1-CFP)23Jrs.Tg(Tcra2D2, Tcrb2D2)1Kuch/J transgenic mouse optic neuritis model assessed as reduction in retinal loss measured as number of cells at 5 mg/kg, ip (reference value: 914 +/- 89 cells); format: functional; conditions: route intraperitoneal

T3 sequence (Q9Y5Y9 whole entry, canonical isoform): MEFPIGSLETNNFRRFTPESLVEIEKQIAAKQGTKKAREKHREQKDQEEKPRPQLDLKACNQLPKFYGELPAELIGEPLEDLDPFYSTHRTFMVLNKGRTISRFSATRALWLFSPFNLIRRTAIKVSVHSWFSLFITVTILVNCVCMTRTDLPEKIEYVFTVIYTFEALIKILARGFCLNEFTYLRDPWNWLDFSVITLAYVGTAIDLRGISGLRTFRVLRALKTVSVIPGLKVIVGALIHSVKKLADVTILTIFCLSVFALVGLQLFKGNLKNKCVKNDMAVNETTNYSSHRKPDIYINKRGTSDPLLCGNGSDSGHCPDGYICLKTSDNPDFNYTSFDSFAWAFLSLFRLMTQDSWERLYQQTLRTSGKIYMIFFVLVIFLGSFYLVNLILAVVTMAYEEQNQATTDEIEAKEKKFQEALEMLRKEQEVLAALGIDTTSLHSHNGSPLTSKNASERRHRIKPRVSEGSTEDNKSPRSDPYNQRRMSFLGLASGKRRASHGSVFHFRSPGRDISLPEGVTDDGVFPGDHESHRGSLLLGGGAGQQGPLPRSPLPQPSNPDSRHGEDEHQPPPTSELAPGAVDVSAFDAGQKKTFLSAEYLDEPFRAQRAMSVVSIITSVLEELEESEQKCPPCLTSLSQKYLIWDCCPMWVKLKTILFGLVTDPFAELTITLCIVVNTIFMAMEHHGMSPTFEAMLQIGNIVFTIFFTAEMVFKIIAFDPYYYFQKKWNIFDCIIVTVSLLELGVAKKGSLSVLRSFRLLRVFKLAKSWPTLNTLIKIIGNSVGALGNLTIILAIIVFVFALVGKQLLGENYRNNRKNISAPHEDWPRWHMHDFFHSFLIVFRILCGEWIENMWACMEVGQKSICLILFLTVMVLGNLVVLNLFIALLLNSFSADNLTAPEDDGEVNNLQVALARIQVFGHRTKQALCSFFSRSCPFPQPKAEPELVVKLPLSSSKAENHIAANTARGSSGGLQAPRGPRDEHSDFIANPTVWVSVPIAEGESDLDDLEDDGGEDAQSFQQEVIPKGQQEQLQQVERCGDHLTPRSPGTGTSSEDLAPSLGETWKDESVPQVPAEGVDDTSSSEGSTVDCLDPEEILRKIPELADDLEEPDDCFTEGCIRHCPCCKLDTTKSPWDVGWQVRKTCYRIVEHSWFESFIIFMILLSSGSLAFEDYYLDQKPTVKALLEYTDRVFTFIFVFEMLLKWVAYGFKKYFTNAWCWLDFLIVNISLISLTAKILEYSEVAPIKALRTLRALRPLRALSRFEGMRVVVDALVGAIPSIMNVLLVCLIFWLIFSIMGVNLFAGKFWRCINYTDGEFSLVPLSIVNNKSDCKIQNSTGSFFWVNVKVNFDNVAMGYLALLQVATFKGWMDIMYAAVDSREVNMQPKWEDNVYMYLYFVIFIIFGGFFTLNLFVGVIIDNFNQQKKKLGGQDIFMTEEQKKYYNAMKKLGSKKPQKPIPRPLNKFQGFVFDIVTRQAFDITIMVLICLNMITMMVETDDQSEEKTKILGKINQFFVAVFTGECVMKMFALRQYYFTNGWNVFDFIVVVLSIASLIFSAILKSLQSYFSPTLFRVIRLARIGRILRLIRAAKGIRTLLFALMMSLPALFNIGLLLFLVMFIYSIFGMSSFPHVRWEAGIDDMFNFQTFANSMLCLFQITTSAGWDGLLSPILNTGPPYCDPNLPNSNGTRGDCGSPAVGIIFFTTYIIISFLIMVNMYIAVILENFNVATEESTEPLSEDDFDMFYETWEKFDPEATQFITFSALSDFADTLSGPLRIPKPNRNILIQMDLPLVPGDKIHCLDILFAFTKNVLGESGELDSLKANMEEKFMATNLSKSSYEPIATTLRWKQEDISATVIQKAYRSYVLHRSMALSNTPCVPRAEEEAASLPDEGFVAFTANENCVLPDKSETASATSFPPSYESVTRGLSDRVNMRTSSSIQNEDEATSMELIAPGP
T1 sequence (Q99250 whole entry): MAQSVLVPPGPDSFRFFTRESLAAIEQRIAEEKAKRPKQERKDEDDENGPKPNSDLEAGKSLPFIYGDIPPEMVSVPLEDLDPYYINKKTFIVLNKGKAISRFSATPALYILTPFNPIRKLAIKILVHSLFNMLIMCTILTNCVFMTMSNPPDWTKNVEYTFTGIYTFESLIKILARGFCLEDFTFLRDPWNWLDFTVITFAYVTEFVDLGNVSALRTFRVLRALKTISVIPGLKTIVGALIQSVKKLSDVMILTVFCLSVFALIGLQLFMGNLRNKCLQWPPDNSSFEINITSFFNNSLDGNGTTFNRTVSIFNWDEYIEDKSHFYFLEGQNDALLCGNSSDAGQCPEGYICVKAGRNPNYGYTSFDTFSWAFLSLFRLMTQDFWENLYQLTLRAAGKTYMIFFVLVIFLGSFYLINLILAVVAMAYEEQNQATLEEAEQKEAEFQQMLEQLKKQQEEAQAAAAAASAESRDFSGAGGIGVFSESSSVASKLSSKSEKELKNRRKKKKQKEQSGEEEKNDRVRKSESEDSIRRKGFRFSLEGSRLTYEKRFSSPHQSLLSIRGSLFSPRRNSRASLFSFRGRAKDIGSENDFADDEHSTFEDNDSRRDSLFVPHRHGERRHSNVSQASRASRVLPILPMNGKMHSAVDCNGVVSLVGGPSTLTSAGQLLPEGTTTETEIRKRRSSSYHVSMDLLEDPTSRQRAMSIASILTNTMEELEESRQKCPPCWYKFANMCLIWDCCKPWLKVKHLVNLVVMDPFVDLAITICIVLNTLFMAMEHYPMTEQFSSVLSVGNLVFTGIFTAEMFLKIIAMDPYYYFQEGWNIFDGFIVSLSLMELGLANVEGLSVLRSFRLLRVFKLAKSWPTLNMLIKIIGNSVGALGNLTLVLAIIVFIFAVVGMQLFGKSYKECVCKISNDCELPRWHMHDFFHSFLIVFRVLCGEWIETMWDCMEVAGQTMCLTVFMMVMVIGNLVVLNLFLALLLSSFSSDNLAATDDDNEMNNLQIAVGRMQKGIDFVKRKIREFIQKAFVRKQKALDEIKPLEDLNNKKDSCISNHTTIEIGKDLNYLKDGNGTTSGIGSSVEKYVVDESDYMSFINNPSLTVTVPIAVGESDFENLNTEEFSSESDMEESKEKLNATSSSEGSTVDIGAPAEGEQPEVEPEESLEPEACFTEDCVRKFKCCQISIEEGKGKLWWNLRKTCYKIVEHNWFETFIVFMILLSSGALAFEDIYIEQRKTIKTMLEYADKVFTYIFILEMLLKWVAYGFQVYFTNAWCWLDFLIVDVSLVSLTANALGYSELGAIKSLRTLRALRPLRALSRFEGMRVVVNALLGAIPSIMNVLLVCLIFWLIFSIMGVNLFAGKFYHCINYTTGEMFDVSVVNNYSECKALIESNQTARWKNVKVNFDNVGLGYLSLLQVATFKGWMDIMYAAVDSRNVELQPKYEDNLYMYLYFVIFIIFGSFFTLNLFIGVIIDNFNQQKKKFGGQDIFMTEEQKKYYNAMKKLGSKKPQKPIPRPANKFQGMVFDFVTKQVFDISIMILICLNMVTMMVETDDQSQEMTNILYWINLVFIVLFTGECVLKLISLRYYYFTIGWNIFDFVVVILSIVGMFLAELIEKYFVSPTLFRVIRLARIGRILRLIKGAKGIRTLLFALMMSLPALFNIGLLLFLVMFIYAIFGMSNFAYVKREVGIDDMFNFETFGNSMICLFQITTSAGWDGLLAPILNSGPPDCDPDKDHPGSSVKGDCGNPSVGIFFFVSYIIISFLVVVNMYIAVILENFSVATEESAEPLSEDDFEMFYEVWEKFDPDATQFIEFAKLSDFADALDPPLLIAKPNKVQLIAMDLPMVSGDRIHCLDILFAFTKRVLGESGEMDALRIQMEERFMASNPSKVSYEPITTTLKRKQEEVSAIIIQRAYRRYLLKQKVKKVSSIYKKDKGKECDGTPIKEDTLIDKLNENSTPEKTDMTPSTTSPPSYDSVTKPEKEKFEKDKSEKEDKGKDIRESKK

Row | Compound | IC50 [4] [µM] | IC50 [5] [µM] | inhibition at 50 µM (Rattus norvegicus) [%] | IC50 [6] [µM] | IC50 [9] [µM] | IC50 [10] [µM] | IC50 [11] [µM] | IC50 [12] [µM] | IC50 [15] [µM] | IC50 [16] [µM] | IC50 [19] [µM] | IC50 [20] [µM] | IC50 [21] [µM] | IC50 [22] [µM] | IC50 [24] [µM] | other results
1 | O=C(NCc1noc(-c2c3ccccc3nn2CCn2ccnc2)n1)c1cccc(OC(F)(F)F)c1 | 4.58 | 4.76 | 78 | 0.92 | 2.55 | > 100 | 3.32 | 18.3 | 36 | 97 | 8.54 | > 100 | 32.2 | 15.3 | 10.5 | IC50 [1]: 24.1 µM; IC50 [2]: 4.82 µM; IC50 [3]: 5.66 µM; IC50 [7]: 65 µM; IC50 [8]: 14.8 µM; IC50 [13]: 5.64 µM; IC50 [14]: 3.02 µM; IC50 [17]: 6.34 µM; IC50 [18]: 3.77 µM; IC50 [23]: 3.54 µM
2 | O=C(NCc1noc(-c2nn(CCn3ccnc3)c3ccccc23)n1)c1ccccc1 | 24 | 22 | 47 | 19 | 21 | > 100 | 24 | > 100 | > 100 | > 100 | > 100 | > 100 | > 100 | > 100 | 56 | metabolised at 40 min, 1 µM [25]: 47%; Activity (Mus musculus [26]): Active; IC50 [27]: 13 µM; inhibition (Mus musculus [28]): inactive; Activity (Mus musculus [29]): Non-toxic; Activity (Mus musculus [30]): 1298 /mm2
